# Screening results (PubChem BioAssay)
# TRPC4 agonist = TRPC4 (mouse) channel activation; HEK293 TRPC4beta/mu-opioid, Fluo4 calcium fluorescence; hits give high values; B-score at 10 µM; 310,000 compounds, 0.49% hits;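 active means B-score above 5 SD of library B-scores, and initial fluorescence ratio not above library mean plus 5 SD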;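 further: positive B-score marks a calcium rise read as TRPC4 activation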
#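 Material: TRPC4beta and mu-opioid receptor HEK293 stable cells | Incubation: 45 min room-temperature Fluo4 loading, 110 s read | Detection: Kinetic Fluo4 calcium fluorescence | Measure: Integrated baseline-normalised fluorescence ratio, converted to per-well B score | Benchmarks: Low control buffer alone, high control maximal DAMGO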
# TRPC4 PAM = TRPC4 (mouse) allosteric potentiation. Q9QUQ5. HEK293 TRPC4beta/mu-opioid, DAMGO EC20, Fluo-4 Ca2+ flux; hits give high values. B-score at 10 µM. 310,000 compounds, 0.42% hits. AID 2227;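 active means B-score of calcium response area above 5 SD of library B-scores, with initial fluorescence ratio within 5 SD of library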;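 further: B-score of integrated fluorescence ratio over time as area under calcium response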
# TRPC4 inh = inhibitors of mouse TRPC4 channel. 300,000 compounds, 0.39% hits. AID 2247. HEK293 TRPC4beta/mu-opioid, DAMGO-evoked Fluo4 calcium flux; hits give low values. B-score at 10 µM. Q9QUQ5;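 active means B-score over 3 SD under the library average, no early fluorescence shift, positive overall ratio signal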
#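 Signal: kinetic Fluo4 fluorescence imaging of calcium influx. Material: stable TRPC4beta/mu-opioid receptor HEK293 cells. Probe or stimulus: DAMGO in two steps, submaximal then maximal.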
# TRPC6 inhibitor = mouse TRPC6 channel inhibition. 310,000 compounds, 1.1% hits. AID 2553. HEK293-TRPC6, membrane potential dye, ACh-evoked depolarization; hits give low values. B-score at 10 µM;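 active means B-score under library mean minus 3 SD, initial fluorescence not abnormally high, positive integrated signal ratio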;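 further: B-score derived from integrated fluorescence ratio over the kinetic read; more negative B-score means stronger inhibition of depolarization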
# TRPC6 activator = activates the mouse TRPC6 cation channel | Q61143 | HEK293-TRPC6 membrane potential dye fluorescence; hits give high values | B-score at 10 µM | 310,000 compounds, 0.13% hits;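 active means B-score of the integrated fluorescence ratio above library mean plus 3 SD, and starting fluorescence ratio within library mean plus 5 SD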;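 further: higher score means more depolarization so channel activation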
# Numbers without * were called inactive; i = inactive; / = no result given; ! = not active in a repeat. Sampled rows, rich in hits. Any-hit rate of the full collection: about 2.3%.
SMILES,TRPC4 agonist,TRPC4 PAM,TRPC4 inh,TRPC6 inhibitor,TRPC6 activator
Cc1ccc(OCC(=O)NC(=S)Nc2ccccn2)c(Br)c1,i,i,i,i,i
Oc1ccccc1CNc1ccc(OC(F)(F)F)cc1,i,i,i,i,i
CCOc1ccccc1CN1CCNC(=O)C1CC(=O)NCCc1ccccn1 (stereo not given),88*,i,i,i,i
Cc1cc(OCCCn2ccnc2)ccc1C(C)C,i,i,i,i,i
Cc1ccc(Cn2c(SCCN3CCCCC3)nc3c2c(=O)n(C)c(=O)n3C)cc1,43*,70*,i,i,i
CCOC(=O)c1c(CC(C)C)csc1N,i,i,-6*,i,i
CCc1ccc(/C=C2/SC(=S)N(CCCC(=O)Nc3ccccc3C(=O)O)C2=O)cc1,i,i,-6*,i,i
CCn1c(=O)n(CCOC)c(=O)c2c3c(sc21)CCCC3,i,i,-6*,i,i
O=C(N/N=C\c1ccccn1)C1COc2cc3ccccc3cc2O1 (stereo not given),53*,i,i,i,i
CCOC(=O)c1cc2c(=O)n3ccccc3nc2n(Cc2ccco2)c1=NC(=O)c1ccccc1OCC,i,i,i,i,i
COC(=O)C1=C(C)N(Cc2ccccc2)C(=O)N[C@H]1c1ccccc1,i,i,i,i,i
O=C(COc1ccc(Br)cc1Cl)c1ccc[nH]1,i,i,-6*,i,i
CCn1cnc2cc(NCc3ccncc3)ccc21,i,i,i,i,i
CNCC[C@H](Oc1cccc2ccccc12)c1cccs1,i,i,i,-5.7*!,i
N/C(CC(=O)NC1CCCCC1)=N\OCC(=O)Nc1ccc(Cl)c(Cl)c1,i,i,i,i,i
CCOC(=O)C1(CC2CCCCO2)CCN(Cc2cccnc2)CC1 (stereo not given),i,i,i,i,i
N/C(=N\OC(=O)COc1ccc2ccccc2c1Br)c1ccncc1,i,i,i,-5*,i
COc1ccc(NC(=O)CSCC(=O)N(C)CC(=O)Nc2ccc(Cl)c(C(F)(F)F)c2)cc1,i,i,i,i,i
CCN1CCc2c(OCc3ccc(C)cc3)cccc2C1=O,i,i,i,i,i
CCc1ccc(NC(=S)N(CCCN2CCN(C)CC2)Cc2cccs2)cc1,i,10*,i,i,i
Cc1nn(-c2nc3ccccc3n2Cc2ccccc2)c2c1C(=O)CC(C)(C)C2,i,i,-6*,i,i
COCCCNC(=O)CN(CCc1ccccc1)S(=O)(=O)c1ccc(OC)cc1,i,i,i,i,i
Cc1cc(NC(=O)C(C)SCC(=O)N(Cc2ccccc2)c2ccccc2)no1 (stereo not given),i,i,-7*,i,i
O=C(CN1CC[n+]2c(-c3cccs3)csc21)c1ccc(Br)cc1,i,i,i,-5*,i
CCOc1ccc(Br)cc1/C(C)=N\NC1=NCCN1,82*,i,i,i,i
SMILES,TRPC4 agonist,TRPC4 PAM,TRPC4 inh,TRPC6 inhibitor,TRPC6 activator
COc1ccc(C2NC(=O)NC(O)(C(F)(F)F)C2C(=O)c2ccccc2)cc1OC (stereo not given),i,i,i,i,i
COc1cccc(Cn2c(Oc3ccccc3)nc3c2c(=O)n(C)c(=O)n3C)c1,i,i,-6*,i,i
O=C(CN1CCN(Cc2ccccc2)CC1)Nc1cccc(S(=O)(=O)N2CCCCCC2)c1,i,i,i,i,i
COCCCn1c(=N)c(C(=O)NCC2CCCO2)cc2c(=O)n3ccccc3nc21 (stereo not given),i,i,i,i,i
Cc1nn(Cc2noc(C(=O)NCCc3ccccn3)n2)c(C)c1Br,82*,i,i,i,i
N=c1c2c(ncn1Cc1ccco1)Oc1cc(O)ccc1C2c1ccccc1 (stereo not given),57*,i,i,i,i
COc1ccc(C)cc1S(=O)(=O)N1CCC(C(=O)NC2CCCC2)CC1,i,i,i,i,i
CN(C)C(CNC(=O)CCNC(=O)c1ccc(Br)cc1)c1ccco1 (stereo not given),i,i,i,i,i
O=C(C[n+]1ccccc1)c1ccc(-c2ccccc2)cc1,i,i,i,i,i
Cc1csc(CN(C)C(=O)CC2C(=O)NCCN2Cc2ccc(Cl)c(F)c2)n1 (stereo not given),i,12*,i,i,i
CCCSc1cc(N)cc([N+](=O)[O-])c1,i,i,-5*,i,i
CC1(C)Cc2nc3oc4c(=O)n(CC(=O)Nc5ccccc5)cnc4c3cc2CO1,i,i,-6*,i,i
CCCN1Cc2cccc(C(=O)N3CCN(c4cc(Cl)ccc4C)CC3)c2C1=O,i,15*,i,i,i
COc1ccc(N(C(=O)c2snc(C(N)=O)c2N)C(C(=O)NC2CCCC2)c2ccc(F)cc2)c(OC)c1 (stereo not given),i,i,i,i,i
Cc1cc(OCC(=O)NC2CCCCC2)ccc1Cl,i,27*,i,i,i
O=C(CCNC(=O)Cn1ccc2ccccc2c1=O)NCCN1CCN(c2cccc(Cl)c2)CC1,i,i,-6*,i,i
CCOc1cc(/C=C2\C(=O)ON=C2c2ccccc2)cc(Br)c1O,i,i,i,i,17*
CC(C)(C)c1cc(C(=S)N2CCN(CCO)CC2)cc(C(C)(C)C)c1O,i,i,i,i,i
Oc1ccccc1-n1c(-c2ccccc2)ccc1-c1ccccc1,i,i,i,i,i
CN(CCc1ccccn1)C(=O)Nc1ccc(Cl)cc1,i,i,i,i,i
CN(C)C(CNC(=O)C1CCN(S(=O)(=O)c2cccc(Cl)c2Cl)CC1)c1ccccc1 (stereo not given),i,i,i,i,i
CCC(C)(C)n1nnnc1C(c1cccnc1)N1CCC(Cc2ccccc2)CC1 (stereo not given),i,i,-6*,i,i
CNS(=O)(=O)c1ccc(NC(=O)Nc2cccc(F)c2)cc1,44*,i,i,i,i
Cc1cc(NCc2ccccc2)nc(N2CCOCC2)n1,i,i,-6*,i,i
CCCC1NC(C(=O)O)Cc2c1[nH]c1ccccc21 (stereo not given),i,i,-6*,i,i
CN(C)c1ccc(/C=C/c2cccc[n+]2[O-])cc1,i,i,i,i,i
